From ChEMBL document CHEMBL1133116, “Synthesis and evaluation of 17-aliphatic heterocycle-substituted steroidal inhibitors of 17alpha-hydroxylase/C17-20-lyase (P450 17)” (J Med Chem, 2000)

Columns and labels:
[1] = molecular target: T1, Steroid 17-alpha-hydroxylase/17,20 lyase (Homo sapiens, UniProt P05093); test: Inhibition of Cytochrome P450 17 from human testicular microsomes at 2.5 uM; n.i. means no inhibition
T1 sequence (P05093 whole entry): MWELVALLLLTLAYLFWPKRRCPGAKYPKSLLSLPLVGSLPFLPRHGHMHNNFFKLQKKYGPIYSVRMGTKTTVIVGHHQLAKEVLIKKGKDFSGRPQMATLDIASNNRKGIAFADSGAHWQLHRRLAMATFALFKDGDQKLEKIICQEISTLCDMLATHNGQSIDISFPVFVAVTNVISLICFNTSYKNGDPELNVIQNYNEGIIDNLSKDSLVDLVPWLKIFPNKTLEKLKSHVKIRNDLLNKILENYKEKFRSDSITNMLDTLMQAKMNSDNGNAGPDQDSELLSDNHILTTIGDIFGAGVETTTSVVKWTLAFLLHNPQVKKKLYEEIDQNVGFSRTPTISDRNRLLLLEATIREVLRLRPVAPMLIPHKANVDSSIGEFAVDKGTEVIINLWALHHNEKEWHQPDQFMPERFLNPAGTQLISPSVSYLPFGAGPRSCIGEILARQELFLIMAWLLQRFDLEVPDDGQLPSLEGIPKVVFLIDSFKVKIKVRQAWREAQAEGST
Procedure, shortened: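 Human testicular microsomes as P450 17 source, with progesterone in large excess (25 µM) as substrate. Inhibitor was tested at 2.5 µM. The 16α- and 17α-hydroxyprogesterone products were quantified by reverse-phase HPLC with UV detection. No lyase products form with the human enzyme. Values are means of at least two experiments.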

[2] = molecular target: T2, Steroid 17-alpha-hydroxylase/17,20 lyase (Rattus norvegicus, UniProt P11715); test: Inhibition of Cytochrome P450 17 from rat testicular microsomes at 125 uM; n.i. means no inhibition
T2 sequence (P11715 whole entry): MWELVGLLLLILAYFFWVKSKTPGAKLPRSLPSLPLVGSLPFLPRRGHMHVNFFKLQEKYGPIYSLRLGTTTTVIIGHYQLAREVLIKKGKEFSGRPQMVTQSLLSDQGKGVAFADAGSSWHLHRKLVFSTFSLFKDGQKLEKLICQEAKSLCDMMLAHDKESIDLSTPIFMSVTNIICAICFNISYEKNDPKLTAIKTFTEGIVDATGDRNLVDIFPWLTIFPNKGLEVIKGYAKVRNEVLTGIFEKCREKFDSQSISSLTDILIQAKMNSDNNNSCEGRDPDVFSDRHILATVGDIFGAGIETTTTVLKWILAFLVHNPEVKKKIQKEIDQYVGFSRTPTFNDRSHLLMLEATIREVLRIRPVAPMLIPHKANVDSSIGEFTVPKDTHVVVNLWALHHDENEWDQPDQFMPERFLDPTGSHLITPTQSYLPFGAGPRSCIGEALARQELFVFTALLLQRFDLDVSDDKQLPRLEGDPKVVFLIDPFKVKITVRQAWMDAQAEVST
Procedure, shortened: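 Rat testicular microsomes as P450 17 source, with progesterone substrate at 25 µM. […] Products were quantified by reverse-phase HPLC with UV detection. Values are means of at least two experiments.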

- IC50 [1]: Not Active
- IC50 [2]: Not Active
SMILES: COC1CC[C@@]2(C)C(=CC[C@H]3[C@@H]4CC[C@@H](C5CO5)[C@@]4(C)CC[C@@H]32)C1 (some centres not stated)
